Measured values: ChEMBL document CHEMBL4689842, “EUbOPEN Chemogenomics Library wave 1” (2021)

Tested on: HEK-293T
Test: Multiplex assay against HEK293T;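 for Population Tubulin-Different-Phenotype (%): share of the cells with healthy nuclei that show this phenotype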
Assay type: toxicity, cell-based
Conditions: human
Method in brief: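 Cells stained live at seeding with Hoechst33342, BioTracker Green Microtubule Cytoskeleton Dye, MitoTracker Red and Annexin V Alexa Fluor 680 were imaged on a CQ1 microscope at 37°C and 5% CO2 after compound addition. Their classification by CellPathfinder machine-learning gating ran from Hoechst high-intensity objects versus normal cells, to healthy, pyknosed or fragmented nuclei among normal cells, to mitotic or apoptotic among pyknosed cells. Tubulin, mitochondrial-mass and membrane-permeability phenotypes are per cents of healthy-nucleus cells.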

[1] = 12 h, 1 µM, compound concentration 1 uM, replicate 1
[2] = 12 h, 1 µM, compound concentration 1 uM, replicate 2
[3] = 12 h, 10 µM, compound concentration 10 uM, replicate 1
[4] = 12 h, 10 µM, compound concentration 10 uM, replicate 2
[5] = 24 h, 1 µM, compound concentration 1 uM, replicate 1
[6] = 24 h, 1 µM, compound concentration 1 uM, replicate 2
[7] = 24 h, 10 µM, compound concentration 10 uM, replicate 1
[8] = 24 h, 10 µM, compound concentration 10 uM, replicate 2
[9] = 48 h, 1 µM, compound concentration 1 uM, replicate 1
[10] = 48 h, 1 µM, compound concentration 1 uM, replicate 2
[11] = 48 h, 10 µM, compound concentration 10 uM, replicate 1
[12] = 48 h, 10 µM, compound concentration 10 uM, replicate 2

## CC(C)NCC(O)COc1ccc(CCOCC2CC2)cc1.Cl (stereo not given) [BETAXOLOL HYDROCHLORIDE]
[1]
  Population Apoptotic (%): 43%
  Population Fragmented Nuclei (%): 7%
  Population Healthy Nuclei (%): 49%
  Population Hoechst High Intensity Objects (%): 10%
  Population Membrane Permeable-Phenotype (%): 3%
  Population Mitochondria Different-Phenotype (%): 82%
  Population Mitotic Cells (%): 56%
  Population Normal (%): 89%
  Population Pyknosed Nuclei (%): 43%
  Population Tubulin-Different-Phenotype (%): 56%
  Total Cell Count: 343
[2]
  Population Apoptotic (%): 12%
  Population Fragmented Nuclei (%): 6%
  Population Healthy Nuclei (%): 43%
  Population Hoechst High Intensity Objects (%): 1%
  Population Membrane Permeable-Phenotype (%): 8%
  Population Mitochondria Different-Phenotype (%): 14%
  Population Mitotic Cells (%): 87%
  Population Normal (%): 98%
  Population Pyknosed Nuclei (%): 50%
  Population Tubulin-Different-Phenotype (%): 19%
  Total Cell Count: 227
[3]
  Population Apoptotic (%): 55%
  Population Fragmented Nuclei (%): 9%
  Population Hoechst High Intensity Objects (%): 13%
  Population Membrane Permeable-Phenotype (%): 1%
  Population Mitochondria Different-Phenotype (%): 100%
  Population Mitotic Cells (%): 44%
  Population Normal (%): 86%
  Population Pyknosed Nuclei (%): 59%
  Population Tubulin-Different-Phenotype (%): 95%
  Total Cell Count: 247
[4]
  Population Apoptotic (%): 36%
  Population Fragmented Nuclei (%): 3%
  Population Healthy Nuclei (%): 30%
  Population Hoechst High Intensity Objects (%): 2%
  Population Membrane Permeable-Phenotype (%): 6%
  Population Mitochondria Different-Phenotype (%): 71%
  Population Mitotic Cells (%): 63%
  Population Normal (%): 97%
  Population Pyknosed Nuclei (%): 65%
  Population Tubulin-Different-Phenotype (%): 77%
  Total Cell Count: 259
[5]
  Population Apoptotic (%): 45%
  Population Fragmented Nuclei (%): 6%
  Population Healthy Nuclei (%): 60%
  Population Hoechst High Intensity Objects (%): 7%
  Population Membrane Permeable-Phenotype (%): 2%
  Population Mitochondria Different-Phenotype (%): 65%
  Population Mitotic Cells (%): 54%
  Population Normal (%): 92%
  Population Pyknosed Nuclei (%): 33%
  Population Tubulin-Different-Phenotype (%): 37%
  Total Cell Count: 403
[6]
  Population Apoptotic (%): 10%
  Population Healthy Nuclei (%): 64%
  Population Hoechst High Intensity Objects (%): 1%
  Population Membrane Permeable-Phenotype (%): 7%
  Population Mitochondria Different-Phenotype (%): 22%
  Population Mitotic Cells (%): 89%
  Population Normal (%): 98%
  Population Pyknosed Nuclei (%): 29%
  Population Tubulin-Different-Phenotype (%): 32%
  Total Cell Count: 314
[7]
  Population Apoptotic (%): 69%
  Population Fragmented Nuclei (%): 11%
  Population Healthy Nuclei (%): 32%
  Population Hoechst High Intensity Objects (%): 15%
  Population Membrane Permeable-Phenotype (%): 4%
  Population Mitochondria Different-Phenotype (%): 98%
  Population Mitotic Cells (%): 30%
  Population Normal (%): 84%
  Population Pyknosed Nuclei (%): 55%
  Population Tubulin-Different-Phenotype (%): 80%
  Total Cell Count: 258
[8]
  Population Apoptotic (%): 47%
  Population Fragmented Nuclei (%): 2%
  Population Healthy Nuclei (%): 50%
  Population Hoechst High Intensity Objects (%): 5%
  Population Membrane Permeable-Phenotype (%): 3%
  Population Mitochondria Different-Phenotype (%): 80%
  Population Mitotic Cells (%): 52%
  Population Normal (%): 94%
  Population Pyknosed Nuclei (%): 46%
  Population Tubulin-Different-Phenotype (%): 82%
  Total Cell Count: 321
[9]
  Population Apoptotic (%): 28%
  Population Fragmented Nuclei (%): 8%
  Population Healthy Nuclei (%): 79%
  Population Hoechst High Intensity Objects (%): 5%
  Population Membrane Permeable-Phenotype (%): 1%
  Population Mitochondria Different-Phenotype (%): 28%
  Population Mitotic Cells (%): 71%
  Population Normal (%): 94%
  Population Pyknosed Nuclei (%): 12%
  Population Tubulin-Different-Phenotype (%): 31%
  Total Cell Count: 701
[10]
  Population Apoptotic (%): 11%
  Population Fragmented Nuclei (%): 6%
  Population Healthy Nuclei (%): 81%
  Population Hoechst High Intensity Objects (%): 3%
  Population Membrane Permeable-Phenotype (%): 4%
  Population Mitochondria Different-Phenotype (%): 6%
  Population Mitotic Cells (%): 88%
  Population Normal (%): 97%
  Population Pyknosed Nuclei (%): 11%
  Population Tubulin-Different-Phenotype (%): 22%
  Total Cell Count: 601
[11]
  Population Apoptotic (%): 67%
  Population Fragmented Nuclei (%): 14%
  Population Healthy Nuclei (%): 48%
  Population Hoechst High Intensity Objects (%): 14%
  Population Membrane Permeable-Phenotype (%): 0%
  Population Mitochondria Different-Phenotype (%): 84%
  Population Mitotic Cells (%): 32%
  Population Normal (%): 85%
  Population Pyknosed Nuclei (%): 36%
  Population Tubulin-Different-Phenotype (%): 61%
  Total Cell Count: 288
[12]
  Population Apoptotic (%): 40%
  Population Fragmented Nuclei (%): 4%
  Population Healthy Nuclei (%): 72%
  Population Hoechst High Intensity Objects (%): 4%
  Population Membrane Permeable-Phenotype (%): 1%
  Population Mitochondria Different-Phenotype (%): 63%
  Population Mitotic Cells (%): 59%
  Population Normal (%): 95%
  Population Pyknosed Nuclei (%): 23%
  Population Tubulin-Different-Phenotype (%): 77%
  Total Cell Count: 435
